# Reference: ChEMBL document CHEMBL1926550, “Synthesis and antibacterial activity of naphthyridone derivatives containing mono/difluoro-methyloxime pyrrolidine scaffolds” (2012)
# Key:
# Format in all cases: functional
# [1] = tested on: Klebsiella pneumoniae; assay: Antibacterial activity against Klebsiella pneumoniae 10-3 infected KM mouse systemic infection model assessed as decrease in mouse mortality administered orally twice after 1 and 4 hrs post infection measured up to 7 days; conditions: 10-3, po
# In short: (§1)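 Strains grown on MH agar at 35 °C for 18 h, suspended in gastric mucin. Male KM mice (19–21 g), groups of 10, infected intraperitoneally with 0.5 mL at 5–10× MLD. Four oral dose levels per drug at 1 and 4 h post infection. Mortality followed 7 days; ED50 with 95% confidence limits by Bliss method.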
# [2] = tested on: Escherichia coli; assay: Antibacterial activity against Escherichia coli 10-1 after 18 hrs by two fold serial dilution method; conditions: 10-1, 18 h
# In short: (§2)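 Agar two-fold serial dilution in melted Mueller-Hinton agar, final concentrations 128 down to 0.008 μg/mL. Plates inoculated with 10⁴ cfu and incubated at 35 °C for 18 h. MIC taken as the lowest concentration giving no visible growth on the plate.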
# [3] = tested on: Escherichia coli; assay: Antibacterial activity against Escherichia coli 10-2 infected KM mouse systemic infection model assessed as decrease in mouse mortality administered orally twice after 1 and 4 hrs post infection measured up to 7 days; conditions: 10-2, po; in short: as §1
# [4] = tested on: Escherichia coli; assay: Antibacterial activity against Escherichia coli 10-2 after 18 hrs by two fold serial dilution method; conditions: 10-2, 18 h; in short: as §2
# [5] = tested on: Pseudomonas aeruginosa; assay: Antibacterial activity against Pseudomonas aeruginosa 10-1 after 18 hrs by two fold serial dilution method; conditions: 10-1, 18 h; in short: as §2
# [6] = tested on: Enterococcus faecium; assay: Antibacterial activity against Enterococcus faecium 09-4 after 18 hrs by two fold serial dilution method; conditions: 09-4, 18 h; in short: as §2
# [7] = tested on: Pseudomonas aeruginosa; assay: Ratio of gemifloxacin ED50 to compound ED50 for Pseudomonas aeruginosa 10-1 infected KM mouse systemic infection model
# [8] = tested on: Staphylococcus aureus; assay: Antibacterial activity against methicillin-resistant Staphylococcus aureus 10-2 infected KM mouse systemic infection model assessed as decrease in mouse mortality administered orally twice after 1 and 4 hrs post infection measured up to 7 days; conditions: 10-2, po; in short: as §1
# [9] = tested on: Staphylococcus aureus; assay: Antibacterial activity against methicillin-sensitive Staphylococcus aureus 10-5 after 18 hrs by two fold serial dilution method; conditions: 10-5, 18 h; in short: as §2
# [10] = tested on: Escherichia coli; assay: Antibacterial activity against Escherichia coli 09-2 after 18 hrs by two fold serial dilution method; conditions: 09-2, 18 h; in short: as §2
# [11] = tested on: Staphylococcus epidermidis; assay: Antibacterial activity against methicillin-resistant Staphylococcus epidermidis 10-4 after 18 hrs by two fold serial dilution method; conditions: 10-4, 18 h
# In short: (§3)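 Agar two-fold serial dilution in melted Mueller-Hinton agar, 128 to 0.008 μg/mL. Plates inoculated with 10⁴ cfu, incubated 35 °C for 18 h. MIC taken as lowest concentration giving no visible growth on the plate.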
# [12] = tested on: Enterococcus faecium; assay: Antibacterial activity against Enterococcus faecium 09-5 after 18 hrs by two fold serial dilution method; conditions: 09-5, 18 h; in short: as §2
# [13] = tested on: Enterococcus faecium; assay: Antibacterial activity against Enterococcus faecium 09-3 after 18 hrs by two fold serial dilution method; conditions: 09-3, 18 h; in short: as §2
# [14] = tested on: Staphylococcus aureus; assay: Antibacterial activity against methicillin-resistant Staphylococcus aureus 10-4 after 18 hrs by two fold serial dilution method; conditions: 10-4, 18 h; in short: as §3
# [15] = tested on: Pseudomonas aeruginosa; assay: Antibacterial activity against Pseudomonas aeruginosa 10-3 after 18 hrs by two fold serial dilution method; conditions: 10-3, 18 h; in short: as §2
# [16] = tested on: Streptococcus pneumoniae; assay: Antibacterial activity against Streptococcus pneumoniae 10-1 after 18 hrs by two fold serial dilution method; conditions: 10-1, 18 h; in short: as §2
# [17] = tested on: Staphylococcus epidermidis; assay: Antibacterial activity against methicillin-sensitive Staphylococcus epidermidis 10-2 after 18 hrs by two fold serial dilution method; conditions: 10-2, 18 h; in short: as §2
# [18] = tested on: Staphylococcus aureus; assay: Antibacterial activity against methicillin-resistant Staphylococcus aureus 10-3 after 18 hrs by two fold serial dilution method; conditions: 10-3, 18 h; in short: as §3
# [19] = tested on: Pseudomonas aeruginosa; assay: Antibacterial activity against Pseudomonas aeruginosa 10-1 infected KM mouse systemic infection model assessed as decrease in mouse mortality administered orally twice after 1 and 4 hrs post infection measured up to 7 days; conditions: 10-1, po; in short: as §1
# [20] = tested on: Staphylococcus epidermidis; assay: Antibacterial activity against methicillin-resistant Staphylococcus epidermidis 10-4 infected KM mouse systemic infection model assessed as decrease in mouse mortality administered orally twice after 1 and 4 hrs post infection measured up to 7 days; conditions: 10-4, po; in short: as §1
# [21] = tested on: Staphylococcus aureus; assay: Antibacterial activity against methicillin-resistant Staphylococcus aureus 10-1 after 18 hrs by two fold serial dilution method; conditions: 10-1, 18 h; in short: as §3
# [22] = tested on: Staphylococcus aureus; assay: Antibacterial activity against Staphylococcus aureus ATCC 25923 after 18 hrs by two fold serial dilution method; conditions: ATCC 25923, 18 h; in short: as §2
# [23] = tested on: Enterococcus faecalis; assay: Antibacterial activity against Enterococcus faecalis 09-1 after 18 hrs by two fold serial dilution method; conditions: 09-1, 18 h; in short: as §2
# [24] = tested on: Staphylococcus epidermidis; assay: Antibacterial activity against methicillin-resistant Staphylococcus epidermidis 10-1 after 18 hrs by two fold serial dilution method; conditions: 10-1, 18 h; in short: as §3
# [25] = tested on: Staphylococcus aureus; assay: Antibacterial activity against methicillin-sensitive Staphylococcus aureus 10-3 after 18 hrs by two fold serial dilution method; conditions: 10-3, 18 h; in short: as §2
# [26] = tested on: Escherichia coli; assay: Antibacterial activity against Escherichia coli 09-3 after 18 hrs by two fold serial dilution method; conditions: 09-3, 18 h; in short: as §2
# [27] = tested on: Staphylococcus epidermidis; assay: Ratio of gemifloxacin ED50 to compound ED50 for methicillin-resistant Staphylococcus epidermidis 10-4 infected KM mouse systemic infection model
# [28] = tested on: Pseudomonas aeruginosa; assay: Antibacterial activity against Pseudomonas aeruginosa ATCC 27853 after 18 hrs by two fold serial dilution method; conditions: ATCC 27853, 18 h; in short: as §2
# [29] = tested on: Staphylococcus epidermidis; assay: Antibacterial activity against methicillin-resistant Staphylococcus epidermidis 10-2 after 18 hrs by two fold serial dilution method; conditions: 10-2, 18 h; in short: as §3
# [30] = tested on: Staphylococcus aureus; assay: Antibacterial activity against methicillin-sensitive Staphylococcus aureus 10-4 after 18 hrs by two fold serial dilution method; conditions: 10-4, 18 h; in short: as §2
# [31] = tested on: Enterococcus faecium; assay: Antibacterial activity against Enterococcus faecium 09-6 after 18 hrs by two fold serial dilution method; conditions: 09-6, 18 h; in short: as §2
# [32] = tested on: Staphylococcus epidermidis; assay: Ratio of ciprofloxacin ED50 to compound ED50 for methicillin-resistant Staphylococcus epidermidis 10-4 infected KM mouse systemic infection model
# [33] = tested on: Klebsiella pneumoniae; assay: Antibacterial activity against Klebsiella pneumoniae 09-2 after 18 hrs by two fold serial dilution method; conditions: 09-2, 18 h; in short: as §2
# [34] = tested on: Staphylococcus aureus; assay: Antibacterial activity against methicillin-sensitive Staphylococcus aureus 10-6 after 18 hrs by two fold serial dilution method; conditions: 10-6, 18 h; in short: as §2
# [35] = tested on: Staphylococcus aureus; assay: Antibacterial activity against methicillin-sensitive Staphylococcus aureus 10-1 after 18 hrs by two fold serial dilution method; conditions: 10-1, 18 h; in short: as §2
# [36] = tested on: Enterococcus faecalis; assay: Antibacterial activity against Enterococcus faecalis 09-2 after 18 hrs by two fold serial dilution method; conditions: 09-2, 18 h; in short: as §2
# [37] = tested on: Staphylococcus aureus; assay: Antibacterial activity against methicillin-resistant Staphylococcus aureus 10-2 after 18 hrs by two fold serial dilution method; conditions: 10-2, 18 h; in short: as §3
# [38] = tested on: Staphylococcus epidermidis; assay: Antibacterial activity against methicillin-sensitive Staphylococcus epidermidis 10-1 after 18 hrs by two fold serial dilution method; conditions: 10-1, 18 h; in short: as §2
# [39] = tested on: Pseudomonas aeruginosa; assay: Ratio of ciprofloxacin ED50 to compound ED50 for Pseudomonas aeruginosa 10-1 infected KM mouse systemic infection model
# [40] = tested on: Escherichia coli; assay: Antibacterial activity against Escherichia coli 09-1 after 18 hrs by two fold serial dilution method; conditions: 09-1, 18 h; in short: as §2
# [41] = tested on: Klebsiella pneumoniae; assay: Antibacterial activity against Klebsiella pneumoniae 10-1 after 18 hrs by two fold serial dilution method; conditions: 10-1, 18 h; in short: as §2
# [42] = tested on: Klebsiella pneumoniae; assay: Antibacterial activity against Klebsiella pneumoniae 10-3 after 18 hrs by two fold serial dilution method; conditions: 10-3, 18 h; in short: as §2
# [43] = tested on: Staphylococcus aureus; assay: Antibacterial activity against methicillin-sensitive Staphylococcus aureus 10-2 after 18 hrs by two fold serial dilution method; conditions: 10-2, 18 h; in short: as §2
# [44] = tested on: Enterococcus faecium; assay: Antibacterial activity against Enterococcus faecium 09-2 after 18 hrs by two fold serial dilution method; conditions: 09-2, 18 h; in short: as §2
# [45] = tested on: Enterococcus faecium; assay: Antibacterial activity against Enterococcus faecium 09-1 after 18 hrs by two fold serial dilution method; conditions: 09-1, 18 h; in short: as §2
# [46] = tested on: Escherichia coli; assay: Antibacterial activity against Escherichia coli ATCC 25922 after 18 hrs by two fold serial dilution method; conditions: ATCC 25922, 18 h; in short: as §2
# [47] = tested on: Pseudomonas aeruginosa; assay: Antibacterial activity against Pseudomonas aeruginosa 10-2 after 18 hrs by two fold serial dilution method; conditions: 10-2, 18 h; in short: as §2
# [48] = tested on: Escherichia coli; assay: Antibacterial activity against Escherichia coli 10-3 after 18 hrs by two fold serial dilution method; conditions: 10-3, 18 h; in short: as §2
smiles,measurement,setting,value
NCC1CN(c2nc3c(cc2F)c(=O)c(C(=O)O)cn3C2CC2)C/C1=N\OC(F)F (racemic),ED50,[1],100 mg/kg
same,MIC,[2],16 µg/mL
same,ED50,[3],5.83 mg/kg
same,MIC,[4],0.5 µg/mL
same,MIC,[5],0.5 µg/mL
same,MIC,[6],0.125 µg/mL
same,Ratio ED50,[7],6.1
same,ED50,[8],14.3 mg/kg
same,MIC,[9],0.008 µg/mL
same,MIC,[10],32 µg/mL
same,MIC,[11],2 µg/mL
same,MIC,[12],16 µg/mL
same,MIC,[13],16 µg/mL
same,MIC,[14],32 µg/mL
same,MIC,[15],4 µg/mL
same,MIC,[16],0.03 µg/mL
same,MIC,[17],32 µg/mL
same,MIC,[18],16 µg/mL
same,ED50,[19],21.3 mg/kg
same,ED50,[20],16.9 mg/kg
same,MIC,[21],16 µg/mL
same,MIC,[22],0.015 µg/mL
same,MIC,[23],4 µg/mL
same,MIC,[24],4 µg/mL
same,MIC,[25],0.06 µg/mL
same,MIC,[26],16 µg/mL
same,Ratio ED50,[27],1.4
same,MIC,[28],0.5 µg/mL
same,MIC,[29],0.25 µg/mL
same,MIC,[30],0.5 µg/mL
same,MIC,[31],0.06 µg/mL
same,Ratio ED50,[32],1.4
same,MIC,[33],32 µg/mL
same,MIC,[34],0.06 µg/mL
same,MIC,[35],0.015 µg/mL
same,MIC,[36],8 µg/mL
same,MIC,[37],1 µg/mL
same,MIC,[38],64 µg/mL
same,Ratio ED50,[39],5.2
same,MIC,[40],16 µg/mL
same,MIC,[41],0.015 µg/mL
same,MIC,[42],0.5 µg/mL
same,MIC,[43],4 µg/mL
same,MIC,[44],32 µg/mL
same,MIC,[45],32 µg/mL
same,MIC,[46],0.008 µg/mL
same,MIC,[47],32 µg/mL
same,MIC,[48],8 µg/mL
CO/N=C1\CN(c2nc3c(cc2F)c(=O)c(C(=O)O)cn3C2CC2)CC1CN (configuration not stated) [GEMIFLOXACIN],ED50,[1],108 mg/kg
same,MIC,[2],16 µg/mL
same,ED50,[3],6.86 mg/kg
same,MIC,[4],0.25 µg/mL
same,MIC,[5],0.25 µg/mL
same,MIC,[6],0.03 µg/mL
same,ED50,[8],14.9 mg/kg
same,MIC,[9],0.5 µg/mL
same,MIC,[10],32 µg/mL
same,MIC,[11],4 µg/mL
same,MIC,[12],16 µg/mL
same,MIC,[13],4 µg/mL
same,MIC,[14],16 µg/mL
same,MIC,[15],2 µg/mL
same,MIC,[16],0.015 µg/mL
same,MIC,[17],16 µg/mL
same,MIC,[18],16 µg/mL
same,ED50,[19],129 mg/kg
same,ED50,[20],24 mg/kg
same,MIC,[21],16 µg/mL
same,MIC,[22],0.008 µg/mL
same,MIC,[23],2 µg/mL
same,MIC,[24],0.25 µg/mL
same,MIC,[25],0.06 µg/mL
same,MIC,[26],16 µg/mL
same,MIC,[28],0.5 µg/mL
same,MIC,[29],0.5 µg/mL
same,MIC,[30],0.015 µg/mL
same,MIC,[31],0.03 µg/mL
same,MIC,[33],16 µg/mL
same,MIC,[34],0.008 µg/mL
same,MIC,[35],0.008 µg/mL
same,MIC,[36],4 µg/mL
same,MIC,[37],0.5 µg/mL
same,MIC,[38],2 µg/mL
same,MIC,[40],16 µg/mL
same,MIC,[41],0.015 µg/mL
same,MIC,[42],0.5 µg/mL
same,MIC,[43],2 µg/mL
same,MIC,[44],16 µg/mL
same,MIC,[45],16 µg/mL
same,MIC,[46],0.008 µg/mL
same,MIC,[47],16 µg/mL
same,MIC,[48],4 µg/mL
